The record followed here is ChEMBL document CHEMBL1155141, “Pyrophosphorolytic excision of nonobligate chain terminators by hepatitis C virus NS5B polymerase” (Antimicrob Agents Chemother, 2007).

In general, IC50 refers to the midpoint of a concentration-inhibition curve.

The source made the active and inactive calls. The calls are words filed in the database; no cut-off is given here.

Experiment [1] deals with Hepacivirus hominis. Nature of the experiment: Inhibition of HCV NS5B polymerase assessed as chain termination of RNA synthesis.
Experiment [2] can be described thus: Inhibition of HCV NS5B polymerase assessed as blocking of full length RNA product formation by single-nucleotide incorporation assay. Also noted: species or system Hepacivirus hominis. In short, it runs like this:
(§1)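 Run 30 min with 3 μM each NTP, competing nucleotide 300 nM. Full-length product was resolved on urea gels and quantified by phosphorimager. IC50 came from a four-parameter logistic fit, three independent experiments. The ratio is S282T IC50 over wild-type IC50.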

Experiment [3] has as its target RNA-directed RNA polymerase (Hepacivirus hominis, UniProt O39930, S282T). Briefly: Inhibition of HCV NS5B polymerase S282T mutant assessed as blocking of full length RNA product formation by single-nucleotide incorporation assay. Summed up:
as §1

Experiment [4] relates to Hepacivirus hominis. Nature of the experiment: Ratio of IC50 for HCV NS5B polymerase S282T mutant to IC50 for HCV NS5B polymerase by single-nucleotide incorporation assay. In short, it runs like this:
as §1

RNA-directed RNA polymerase, sequence (O39930 entry or part of it S282T): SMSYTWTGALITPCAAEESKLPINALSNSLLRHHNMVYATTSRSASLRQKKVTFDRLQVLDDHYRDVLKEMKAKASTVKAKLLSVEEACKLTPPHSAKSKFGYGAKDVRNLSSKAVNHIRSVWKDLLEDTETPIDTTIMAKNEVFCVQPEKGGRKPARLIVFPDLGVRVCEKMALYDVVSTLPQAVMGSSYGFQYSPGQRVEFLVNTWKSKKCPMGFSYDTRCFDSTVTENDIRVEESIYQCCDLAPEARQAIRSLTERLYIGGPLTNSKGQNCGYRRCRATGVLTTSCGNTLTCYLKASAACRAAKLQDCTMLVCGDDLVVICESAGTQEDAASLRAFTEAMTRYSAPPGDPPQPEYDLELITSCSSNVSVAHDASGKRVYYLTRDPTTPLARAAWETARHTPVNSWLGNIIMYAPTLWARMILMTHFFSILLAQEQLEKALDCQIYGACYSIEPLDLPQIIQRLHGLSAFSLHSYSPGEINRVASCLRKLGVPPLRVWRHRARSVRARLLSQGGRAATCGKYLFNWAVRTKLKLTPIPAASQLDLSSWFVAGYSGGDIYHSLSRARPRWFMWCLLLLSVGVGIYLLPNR

As to `Nc1ncnc2c1ncn2[C@@H]1O[C@H](COP(=O)(O)OP(=O)(O)OP(=O)(O)O)C[C@H]1O`, the result with Hepacivirus hominis [1] was Active. Besides, the IC50 in experiment [2] came to 4.4 µM; in experiment [3], 8.8 µM. For the same compound, the Ratio IC50 in the experiment with Hepacivirus hominis [4] was found to be 2.

For the compound `Nc1ccn([C@@H]2O[C@H](COP(=O)(O)OP(=O)(O)OP(=O)(O)O)C[C@H]2O)c(=O)n1`, the outcome in the experiment with Hepacivirus hominis [1] was Active. Further, the values for the IC50 in experiment [2] and in experiment [3] were 0.46 µM and 0.77 µM, respectively. Also, the Ratio IC50 in the experiment with Hepacivirus hominis [4] is 1.7.

As for `C[C@@]1(O)[C@H](O)[C@@H](COP(=O)(O)OP(=O)(O)OP(=O)(O)O)O[C@H]1n1ccc(N)nc1=O` [2'-C-METHYLCYTIDINE TRIPHOSPHATE], the IC50 worked out at 6.3 µM in experiment [2] and 60 µM in experiment [3]. In addition, the Ratio IC50 in the experiment on Hepacivirus hominis [4] is 9.5.

Turning to `O=c1ccn([C@@H]2O[C@H](COP(=O)(O)OP(=O)(O)OP(=O)(O)O)C[C@H]2O)c(=O)[nH]1`, the outcome in the experiment with Hepacivirus hominis [1] was Active.

For `Nc1nc2c(ncn2[C@@H]2O[C@H](COP(=O)(O)OP(=O)(O)OP(=O)(O)O)C[C@H]2O)c(=O)[nH]1`, the outcome in the experiment with Hepacivirus hominis [1] was Active.

Turning to `C[C@@]1(O)[C@H](O)[C@@H](COP(=O)(O)OP(=O)(O)OP(=O)(O)O)O[C@H]1n1cnc2c(N)ncnc21`, the IC50 in experiment [2] is 4.2 µM; in experiment [3], greater than 100 µM. The Ratio IC50 with Hepacivirus hominis [4] was greater than 24.
